The source made the active and inactive calls. The calls are words filed in the database; no cut-off is given here.

Eleven compounds from ChEMBL document CHEMBL4138269, “Dual NAMPT/HDAC Inhibitors as a New Strategy for Multitargeting Antitumor Drug Discovery” (ACS Med Chem Lett, 2018) can be followed below.

Series [1] concerns the target T1, Nicotinamide phosphoribosyltransferase (Homo sapiens, UniProt P43490). The experiment in a line: Inhibition of NAMPT (unknown origin) using NAM as substrate incubated for 5 mins followed by substrate addition measured after 15 mins by fluorometric method.
Target sequence in this assay (P43490 whole entry): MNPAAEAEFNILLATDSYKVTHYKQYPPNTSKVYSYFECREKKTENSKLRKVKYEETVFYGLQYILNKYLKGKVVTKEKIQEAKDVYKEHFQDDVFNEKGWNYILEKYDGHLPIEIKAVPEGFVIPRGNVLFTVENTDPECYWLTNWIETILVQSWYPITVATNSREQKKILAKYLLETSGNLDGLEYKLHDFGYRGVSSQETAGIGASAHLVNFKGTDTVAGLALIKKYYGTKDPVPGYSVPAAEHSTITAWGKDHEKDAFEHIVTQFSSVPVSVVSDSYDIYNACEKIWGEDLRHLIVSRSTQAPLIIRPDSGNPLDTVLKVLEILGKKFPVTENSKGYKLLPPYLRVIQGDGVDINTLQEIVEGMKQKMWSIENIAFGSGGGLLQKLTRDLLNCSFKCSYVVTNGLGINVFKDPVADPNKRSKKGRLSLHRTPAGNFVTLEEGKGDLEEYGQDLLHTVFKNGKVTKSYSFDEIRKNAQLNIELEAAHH
Another series deals with A549. The experiment in a line: cells. Format: functional, cell-based. As to conditions: Homo sapiens, A549, 72 h.
In another series the test system is HepG2. In words: cells. The class given is functional, cell-based. The settings on record: Homo sapiens, HepG2, 72 h.
For series [2], the system named is HCT-116. The experiment in a line: cells. The class given is functional, cell-based. As to conditions: Homo sapiens, HCT-116, 72 h.
The target of series [3] is T2, Histone deacetylase 1 (Homo sapiens, UniProt Q13547). The experiment in a line: Inhibition of recombinant full length human C-terminal His/flag-tagged HDAC1 expressed in baculovirus infected Sf9 insect cells after 30 mins by fluorescence assay.
T2 sequence (Q13547 whole entry): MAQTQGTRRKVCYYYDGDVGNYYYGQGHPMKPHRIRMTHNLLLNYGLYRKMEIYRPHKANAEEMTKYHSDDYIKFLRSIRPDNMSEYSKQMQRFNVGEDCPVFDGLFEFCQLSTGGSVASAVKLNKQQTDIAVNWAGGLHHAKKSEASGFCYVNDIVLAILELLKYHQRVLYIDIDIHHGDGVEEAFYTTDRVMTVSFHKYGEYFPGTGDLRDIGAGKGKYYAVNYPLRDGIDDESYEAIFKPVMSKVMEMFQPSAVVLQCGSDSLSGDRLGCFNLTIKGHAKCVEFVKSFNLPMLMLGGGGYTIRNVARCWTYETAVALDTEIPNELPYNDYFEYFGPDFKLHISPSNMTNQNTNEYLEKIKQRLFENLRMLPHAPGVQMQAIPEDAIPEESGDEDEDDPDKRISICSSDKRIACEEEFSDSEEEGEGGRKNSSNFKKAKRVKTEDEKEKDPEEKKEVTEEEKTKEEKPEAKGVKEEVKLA
Series [4] relates to HCT-116. The experiment in a line: Antitumor activity against human HCT116 cells xenografted in BALB/C nude mouse assessed as tumor growth inhibition at 15 mg/kg, ip bid administered for 21 consecutive days measured every 3 days. Format: functional. As to conditions: HCT-116, ip, 72 h, read-out: TGI. In outline: (§1)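 HCT116 tumour xenografts were grown in nude mice. Agents were given ip twice daily for 21 consecutive days. Tumour growth and body weight were followed. Tumour growth inhibition (TGI) and relative increment ratio (T/C) were derived. Data are mean ± standard deviation, compared with the control group by Student's t test.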
In general terms: A xenograft is tissue or cells of one species grown in another, often human tumour cells in immunodeficient mice.

Series [5] concerns Mus musculus. In words: Toxicity in BALB/C nude mouse xenografted with human HCT116 cells assessed as body weight loss at 15 mg/kg, ip bid administered for 21 consecutive days measured every 3 days. Format: organism-based. As to conditions: in vivo, 72 h. In outline:
as §1

In series [6] the target is T3, Histone deacetylase (Homo sapiens) (UniProt Q13547+O15379+Q9UBN7+Q92769+Q9UQL6+Q8WUI4+Q9BY41+Q96DB2+P56524+Q9UKV0+Q969S8). In words: Inhibition of HDAC in human HCT116 cells assessed as increase in acetyl-histone H3 level at 1 to 5 uM after 24 hrs by Western blot analysis. Format: cell-based. The procedure, abridged: (§2)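 HCT116 cells were treated for 24 h at 1 μM and 5 μM. Acetylated histone H3 and acetylated histone H4 were detected by Western blot.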
For orientation: A western blot detects proteins with antibodies after separation by electrophoresis.

The target of series [7] is T1, Nicotinamide phosphoribosyltransferase. In words: Binding affinity to NAMPT in human HCT116 cells assessed as change in melting temperature at 10 uM after 3 hrs by CETSA. The class given is cell-based.
Target sequence in this assay (P43490 whole entry, looked up): as the sequence (P43490 whole entry) above
A further series concerns the target Histone deacetylase 2 (Homo sapiens, UniProt Q92769).
Series [8] deals with T4, Protein deacetylase HDAC6 (Homo sapiens, UniProt Q9UBN7).
T4 sequence (Q9UBN7 whole entry): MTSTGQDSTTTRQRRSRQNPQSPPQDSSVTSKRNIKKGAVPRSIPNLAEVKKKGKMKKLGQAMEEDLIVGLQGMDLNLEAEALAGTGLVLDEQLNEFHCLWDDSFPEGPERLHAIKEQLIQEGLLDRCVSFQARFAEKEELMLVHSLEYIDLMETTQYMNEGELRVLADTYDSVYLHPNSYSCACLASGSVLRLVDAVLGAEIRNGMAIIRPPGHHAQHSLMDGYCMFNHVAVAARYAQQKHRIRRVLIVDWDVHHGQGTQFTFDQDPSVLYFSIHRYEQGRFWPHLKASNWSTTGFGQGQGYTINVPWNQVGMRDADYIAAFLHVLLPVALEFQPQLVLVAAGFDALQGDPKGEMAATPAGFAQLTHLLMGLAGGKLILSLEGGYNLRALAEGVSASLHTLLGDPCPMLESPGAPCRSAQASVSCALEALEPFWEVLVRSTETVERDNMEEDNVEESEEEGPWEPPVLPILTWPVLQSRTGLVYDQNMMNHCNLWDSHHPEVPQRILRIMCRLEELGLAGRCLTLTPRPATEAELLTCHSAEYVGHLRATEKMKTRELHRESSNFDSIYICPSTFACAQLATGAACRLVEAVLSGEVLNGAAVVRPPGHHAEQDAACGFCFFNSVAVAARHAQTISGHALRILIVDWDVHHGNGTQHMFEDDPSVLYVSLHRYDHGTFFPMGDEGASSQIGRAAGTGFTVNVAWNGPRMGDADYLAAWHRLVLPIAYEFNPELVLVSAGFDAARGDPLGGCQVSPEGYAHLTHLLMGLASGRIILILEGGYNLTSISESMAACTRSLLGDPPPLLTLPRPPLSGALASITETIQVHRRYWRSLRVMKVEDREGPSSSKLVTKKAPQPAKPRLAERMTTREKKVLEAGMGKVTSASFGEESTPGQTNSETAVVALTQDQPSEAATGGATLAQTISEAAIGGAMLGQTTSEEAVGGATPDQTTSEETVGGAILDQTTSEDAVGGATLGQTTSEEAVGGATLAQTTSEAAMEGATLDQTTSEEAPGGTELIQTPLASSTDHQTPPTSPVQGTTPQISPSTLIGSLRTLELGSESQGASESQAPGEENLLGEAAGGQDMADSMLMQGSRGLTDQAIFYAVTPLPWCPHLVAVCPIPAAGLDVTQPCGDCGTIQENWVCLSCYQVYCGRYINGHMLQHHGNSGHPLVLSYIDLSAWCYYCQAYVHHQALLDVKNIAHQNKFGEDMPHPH
In words: Inhibition of recombinant human full length C-terminal flag-tagged HDAC6 expressed in baculovirus infected Sf9 insect cells after 30 mins by fluorescence assay.

Series [9] addresses T1, Nicotinamide phosphoribosyltransferase. The experiment in a line: Inhibition of NAMPT in human HCT116 cells assessed as decrease in cellular NAD+ level after 24 hrs by MTT dye based spectrophotometric analysis. The class given is cell-based. The procedure, abridged: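 HCT116 cells were exposed to a concentration series for 24 h. Cellular NAD+ level was measured and concentration–response curves were fitted.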
Target sequence in this assay (P43490 whole entry, looked up): as the sequence (P43490 whole entry) above
In general terms: Tetrazolium assays rely on reduction of a dye to a coloured formazan, in cell work by metabolically active cells.

For series [10], the target named is T3, Histone deacetylase (Homo sapiens). In words: Inhibition of HDAC in human HCT116 cells assessed as increase in acetyl-histone H4 level at 1 to 5 uM after 24 hrs by Western blot analysis. Format: cell-based. In outline: as §2
In a further series the target is Histone deacetylase 4 (Homo sapiens, UniProt P56524). In words: Inhibition of recombinant human N-terminal GST-tagged HDAC4 (612 to end residues) expressed in baculovirus infected Sf9 insect cells after 30 mins by fluorescence assay.
Sequence of Histone deacetylase 4 (P56524 whole entry, the tested form may be a part): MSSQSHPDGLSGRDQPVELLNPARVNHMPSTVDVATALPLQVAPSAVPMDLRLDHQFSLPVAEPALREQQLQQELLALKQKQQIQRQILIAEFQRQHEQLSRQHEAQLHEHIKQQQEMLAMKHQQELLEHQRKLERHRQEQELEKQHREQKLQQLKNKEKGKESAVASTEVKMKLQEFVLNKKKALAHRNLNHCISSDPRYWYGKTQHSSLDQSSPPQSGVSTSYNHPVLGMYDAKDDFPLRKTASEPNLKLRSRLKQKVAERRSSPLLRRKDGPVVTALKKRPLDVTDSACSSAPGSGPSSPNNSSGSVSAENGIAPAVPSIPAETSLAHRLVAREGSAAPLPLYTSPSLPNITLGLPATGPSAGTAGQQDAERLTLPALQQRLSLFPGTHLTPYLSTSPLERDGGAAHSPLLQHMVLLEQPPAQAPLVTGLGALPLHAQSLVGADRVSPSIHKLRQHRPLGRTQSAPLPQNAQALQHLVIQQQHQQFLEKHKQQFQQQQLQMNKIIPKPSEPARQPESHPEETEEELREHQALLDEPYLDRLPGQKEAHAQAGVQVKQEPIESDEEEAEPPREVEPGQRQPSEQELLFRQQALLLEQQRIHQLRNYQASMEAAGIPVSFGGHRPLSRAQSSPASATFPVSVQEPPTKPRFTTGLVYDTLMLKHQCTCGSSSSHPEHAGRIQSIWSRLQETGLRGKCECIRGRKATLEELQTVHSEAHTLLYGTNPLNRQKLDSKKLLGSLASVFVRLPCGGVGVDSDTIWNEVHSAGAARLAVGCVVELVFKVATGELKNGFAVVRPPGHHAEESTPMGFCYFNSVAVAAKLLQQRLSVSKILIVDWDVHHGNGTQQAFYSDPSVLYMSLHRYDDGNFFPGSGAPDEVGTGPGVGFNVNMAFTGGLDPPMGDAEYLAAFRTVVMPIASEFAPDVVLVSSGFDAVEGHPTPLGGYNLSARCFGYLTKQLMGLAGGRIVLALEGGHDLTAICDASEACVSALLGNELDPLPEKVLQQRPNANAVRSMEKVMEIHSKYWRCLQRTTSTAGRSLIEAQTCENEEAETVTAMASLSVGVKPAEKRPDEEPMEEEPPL
In series [11] the target is Histone deacetylase 3/NCoR1 (Homo sapiens, UniProt O15379). The experiment in a line: Inhibition of human recombinant HDAC3/GST-tagged NCOR1 DAD (397 to 503 residues) expressed in baculovirus expression system after 30 mins by fluorescence assay.
Sequence of Histone deacetylase 3/NCoR1 (O15379 whole entry, the tested form may be a part): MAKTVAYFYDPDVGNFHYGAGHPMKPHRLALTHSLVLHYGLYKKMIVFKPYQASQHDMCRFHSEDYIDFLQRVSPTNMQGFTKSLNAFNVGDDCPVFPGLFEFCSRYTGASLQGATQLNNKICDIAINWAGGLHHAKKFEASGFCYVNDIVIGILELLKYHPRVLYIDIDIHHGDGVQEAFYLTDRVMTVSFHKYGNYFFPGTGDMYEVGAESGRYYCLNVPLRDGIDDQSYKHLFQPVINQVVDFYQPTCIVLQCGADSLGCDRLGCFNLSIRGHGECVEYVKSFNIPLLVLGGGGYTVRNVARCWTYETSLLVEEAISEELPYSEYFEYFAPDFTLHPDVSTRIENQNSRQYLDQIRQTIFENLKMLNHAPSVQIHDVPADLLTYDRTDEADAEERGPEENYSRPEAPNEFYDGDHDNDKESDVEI
Sequence of Histone deacetylase 3/NCoR1 (O75376 whole entry, further chain, the tested form may be a part): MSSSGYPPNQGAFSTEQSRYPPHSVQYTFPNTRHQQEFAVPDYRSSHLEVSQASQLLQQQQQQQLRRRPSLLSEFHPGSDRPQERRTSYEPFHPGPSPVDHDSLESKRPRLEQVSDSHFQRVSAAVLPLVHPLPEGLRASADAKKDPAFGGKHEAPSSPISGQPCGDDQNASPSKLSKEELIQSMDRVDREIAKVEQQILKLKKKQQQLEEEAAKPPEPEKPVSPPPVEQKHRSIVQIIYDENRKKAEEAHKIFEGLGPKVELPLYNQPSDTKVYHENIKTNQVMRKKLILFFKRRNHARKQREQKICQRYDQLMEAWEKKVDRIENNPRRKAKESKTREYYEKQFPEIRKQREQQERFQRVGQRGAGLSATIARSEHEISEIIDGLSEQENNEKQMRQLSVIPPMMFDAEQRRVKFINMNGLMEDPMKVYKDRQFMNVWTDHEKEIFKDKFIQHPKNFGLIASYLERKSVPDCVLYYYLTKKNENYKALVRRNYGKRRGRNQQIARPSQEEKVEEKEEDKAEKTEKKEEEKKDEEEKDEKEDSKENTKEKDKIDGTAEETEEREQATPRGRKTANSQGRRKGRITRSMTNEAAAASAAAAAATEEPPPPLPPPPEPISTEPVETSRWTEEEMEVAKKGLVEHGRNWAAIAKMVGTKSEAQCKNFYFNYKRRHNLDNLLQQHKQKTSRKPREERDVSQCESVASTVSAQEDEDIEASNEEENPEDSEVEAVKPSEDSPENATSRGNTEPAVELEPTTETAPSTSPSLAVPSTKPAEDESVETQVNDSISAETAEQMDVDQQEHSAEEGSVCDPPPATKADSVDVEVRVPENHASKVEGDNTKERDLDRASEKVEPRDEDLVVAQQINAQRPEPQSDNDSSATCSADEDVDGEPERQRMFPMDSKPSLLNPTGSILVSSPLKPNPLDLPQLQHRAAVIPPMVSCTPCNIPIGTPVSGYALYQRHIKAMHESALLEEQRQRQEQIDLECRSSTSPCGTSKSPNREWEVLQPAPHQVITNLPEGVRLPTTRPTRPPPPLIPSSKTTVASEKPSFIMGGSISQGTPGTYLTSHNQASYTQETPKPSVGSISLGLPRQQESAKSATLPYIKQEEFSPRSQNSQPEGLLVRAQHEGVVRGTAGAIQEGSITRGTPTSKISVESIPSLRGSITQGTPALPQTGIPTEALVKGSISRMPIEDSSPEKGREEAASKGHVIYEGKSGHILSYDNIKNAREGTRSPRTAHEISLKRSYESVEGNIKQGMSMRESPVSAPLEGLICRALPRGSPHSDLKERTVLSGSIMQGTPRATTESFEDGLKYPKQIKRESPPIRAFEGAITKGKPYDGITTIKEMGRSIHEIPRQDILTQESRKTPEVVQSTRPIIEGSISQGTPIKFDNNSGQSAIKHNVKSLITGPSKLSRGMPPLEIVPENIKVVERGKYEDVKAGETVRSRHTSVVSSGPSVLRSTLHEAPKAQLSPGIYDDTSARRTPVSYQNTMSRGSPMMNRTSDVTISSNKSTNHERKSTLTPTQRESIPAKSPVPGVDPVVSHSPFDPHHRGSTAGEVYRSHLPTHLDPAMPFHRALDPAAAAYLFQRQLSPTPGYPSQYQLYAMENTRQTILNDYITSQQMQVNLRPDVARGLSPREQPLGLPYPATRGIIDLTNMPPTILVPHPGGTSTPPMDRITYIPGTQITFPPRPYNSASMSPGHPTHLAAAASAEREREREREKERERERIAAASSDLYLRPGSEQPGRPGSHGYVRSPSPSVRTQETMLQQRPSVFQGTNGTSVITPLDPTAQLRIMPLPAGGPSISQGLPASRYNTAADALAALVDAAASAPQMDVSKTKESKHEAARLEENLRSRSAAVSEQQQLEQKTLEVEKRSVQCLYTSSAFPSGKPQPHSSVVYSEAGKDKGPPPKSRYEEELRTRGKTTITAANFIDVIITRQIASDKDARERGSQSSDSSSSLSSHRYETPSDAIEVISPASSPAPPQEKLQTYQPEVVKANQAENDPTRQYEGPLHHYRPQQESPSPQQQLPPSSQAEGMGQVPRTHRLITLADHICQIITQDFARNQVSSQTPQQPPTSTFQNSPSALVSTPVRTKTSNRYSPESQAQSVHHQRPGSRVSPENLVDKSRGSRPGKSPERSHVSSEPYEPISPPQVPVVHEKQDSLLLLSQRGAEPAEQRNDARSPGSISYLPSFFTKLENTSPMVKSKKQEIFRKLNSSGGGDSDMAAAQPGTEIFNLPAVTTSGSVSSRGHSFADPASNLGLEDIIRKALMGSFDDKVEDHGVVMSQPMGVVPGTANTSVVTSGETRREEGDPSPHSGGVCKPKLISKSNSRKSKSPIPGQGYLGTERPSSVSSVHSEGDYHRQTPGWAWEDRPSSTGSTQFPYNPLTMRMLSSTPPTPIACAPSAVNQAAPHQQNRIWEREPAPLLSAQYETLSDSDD
A further series concerns the target T5, Histone deacetylase 8 (Homo sapiens, UniProt Q9BY41).
T5 sequence (Q9BY41 whole entry): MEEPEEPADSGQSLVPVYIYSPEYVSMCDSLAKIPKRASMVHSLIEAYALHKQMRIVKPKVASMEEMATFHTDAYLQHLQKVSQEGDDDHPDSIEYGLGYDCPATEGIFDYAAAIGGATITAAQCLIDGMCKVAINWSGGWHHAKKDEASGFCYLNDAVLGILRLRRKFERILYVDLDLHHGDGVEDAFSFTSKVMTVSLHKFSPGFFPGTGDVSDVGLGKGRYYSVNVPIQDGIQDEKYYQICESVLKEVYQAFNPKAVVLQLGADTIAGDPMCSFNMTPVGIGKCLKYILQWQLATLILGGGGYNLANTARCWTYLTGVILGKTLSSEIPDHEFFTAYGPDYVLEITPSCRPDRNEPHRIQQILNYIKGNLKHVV
The experiment in a line: Inhibition of recombinant human full length C-terminal His-tagged HDAC8 expressed in baculovirus infected Sf9 insect cells after 30 mins by fluorescence assay.

The subject of series [12] is Mus musculus. In words: Toxicity in BALB/C nude mouse xenografted with human HCT116 cells assessed as body weight loss at 25 mg/kg, ip bid administered for 21 consecutive days measured every 3 days. The settings on record: in vivo, 72 h. The class given is organism-based. The procedure, abridged: as §1
In series [13] the test system is HCT-116. In words: animal or person. The settings on record: Mus musculus, HCT-116, ip, 72 h, read-out: TGI. The class given is functional, Homo sapiens.
Series [14] has as its target T2, Histone deacetylase 1. In words: Potency index, ratio of SAHA IC50 to compound IC50 for recombinant human full length C-terminal His/flag-tagged HDAC1 expressed in baculovirus infected Sf9 insect cells.

For the compound `CC(C)CCN(CCCCCC(=O)NO)c1ncc(C(=O)NCCCn2ccnc2)s1`, the IC50 (in general, the concentration at which inhibition is half-maximal) in series [1] is 0.02 µM; in the series with A549, 13 µM; in the series on HepG2, 106 µM; in the series with HCT-116 [2], 85 µM; at Histone deacetylase 1 [3], 0.06 µM.

Take `O=C(/C=C/c1cccnc1)NCCCCC1CCN(C(=O)c2ccccc2)CC1` [DAPORINAD]: in the series with A549, it took 3.7 µM to reach half-maximal inhibition (IC50). The inhibition in vivo at 15 mg/kg in the series on HCT-116 [4] was determined as 39%. In addition, in the series on Mus musculus [5], the Activity entry is reported as “Non-Toxic”.

For `O=C(/C=C/c1ccc(CN(Cc2ccc(F)cc2)c2ncc(C(=O)NCCCn3ccnc3)s2)cc1)NO`, the IC50 in [1] is 0.014 µM; with A549, 2.7 µM; in the series with HepG2 it was 13 µM; in the series with HCT-116 [2] it was 83 µM; at Histone deacetylase 1 [3] it was 0.091 µM.

Regarding `O=C(CCCCCN(Cc1ccc(F)cc1)c1ncc(C(=O)NCCCn2ccnc2)s1)NO`, the IC50 stood at 0.007 µM in series [1]; 54 µM in the series with A549; 30 µM in the series on HepG2; 19 µM in the series on HCT-116 [2]; 0.1 µM on Histone deacetylase 1 [3].

For `CC(C)CCN(CCCCCCC(=O)NO)c1ncc(C(=O)NCc2cccnc2)s1`, the IC50 came to 0.22 µM in series [1]; 19 µM in the series on A549; 7 µM with HepG2; 12 µM with HCT-116 [2]; 0.036 µM on Histone deacetylase 1 [3].

Take `O=C(CCCCCCN(Cc1ccc(F)cc1)c1ncc(C(=O)NCCCn2ccnc2)s1)NO`: the IC50 in series [1] was found to be 0.019 µM; in the series on A549, 9.7 µM; in the series with HepG2, 9.4 µM; with HCT-116 [2] it was 9.7 µM; on Histone deacetylase 2, 0.033 µM; in [8], 0.0062 µM. Moreover, the IC50 was found to be 0.036 µM on Histone deacetylase 1 [3], 21 µM on Histone deacetylase 4, 0.0041 µM in [11] and 0.351 µM on Histone deacetylase 8. Besides, the inhibition result in series [6] and in series [10] was “Dose-dependent effect” each time. Also, in series [7], the ΔTm (as a rule, the shift of the melting midpoint relative to a reference) stood at 7.36 °C. Further, the inhibition entry in series [9] is “Active”.

Regarding `O=C(CCCCCCCN(Cc1ccc(F)cc1)c1ncc(C(=O)NCCCn2ccnc2)s1)NO`, the IC50 in series [1] was found to be 0.018 µM; with A549, 6.6 µM; in the series with HepG2, 26 µM; with HCT-116 [2], 63 µM; at Histone deacetylase 1 [3] it was 0.044 µM.

As for `O=C(NO)c1ccc(CN(Cc2ccc(F)cc2)c2ncc(C(=O)NCCCn3ccnc3)s2)cc1`, the half-inhibitory concentration (IC50) in series [1] amounted to 0.014 µM; with A549, 7.3 µM; with HepG2, 79 µM; in the series on HCT-116 [2], 99 µM; at Histone deacetylase 1 [3], 0.046 µM.

As for `O=C(CCCCCCN(Cc1ccc(F)cc1)c1ncc(C(=O)NCc2cccnc2)s1)NO`, the IC50 was 0.47 µM in [1]; 22 µM with A549; 14 µM with HepG2; 17 µM in the series with HCT-116 [2]; 0.095 µM at Histone deacetylase 1 [3].

With `O=C(CCCCCCC(=O)Nc1ccccc1)NO` [VORINOSTAT], in the series on Mus musculus [12], the Activity result is “Non-Toxic”.

As for `CC(C)CCN(CCCCCCC(=O)NO)c1ncc(C(=O)NCCCn2ccnc2)s1`, the IC50 in series [1] was 0.015 µM; with A549, 5.2 µM; in the series with HepG2, 24 µM; with HCT-116 [2] it was 30 µM; at Histone deacetylase 2, 0.0068 µM; in series [8], 0.00064 µM. For the same compound, the IC50 on Histone deacetylase 1 [3] was found to be 0.002 µM; on Histone deacetylase 4, 12 µM; in series [11], 0.00067 µM; at Histone deacetylase 8, 0.204 µM. Moreover, the inhibition entry in series [6] and in [10] was “Dose-dependent effect” in each case. Moreover, in the series with HCT-116 [13], the inhibition in vivo at 25 mg/kg was determined as 42%. Besides, the ΔTm in series [7] was determined as 3.01 °C. In addition, the inhibition result in series [9] is “Active”. The Ratio IC50 at Histone deacetylase 1 [14] came out at 10. In addition, the Activity entry in the series on Mus musculus [12] is “Non-Toxic”.
